Assay outcomes from PubChem.
The list is not random: actives were taken first. Their share in the collection is about 29%.
tolC growth inh: E. coli tolC mutant growth inhibition | E. coli BW25113 tolC mutant growth, OD615 | 2.2% of 65,000 active | growth inhibition, % at 10 µM (by protocol) | AID 573;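 active = growth inhibition at or above a cutoff equal to the mean over every tested compound plus 3 SD, cut at about 60% in these data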;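 note: growth measured after 20 h incubation at 37 °C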
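signal = optical density read at 615 nm | test system = E. coli ΔtolC::kan strain BW25113 | timing = 20 h compound exposure of bacteria at 37 °C | buffer or medium = LB medium plus 50 µg/mL kanamycin | compound dosing = 10 µM final, single dose | evaluation = % inhibition of E. coli growth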
CYP2C19 activ: activators of human cytochrome P450 2C19 | P33261 | recombinant CYP2C19, luciferin-H EGE luminescence; active compounds read high; 0 = fully inhibited enzyme, 1 = untreated enzyme | activation factor at 5 µM | 96,000 tested, under 10 active;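 active = activation factor of at least 2 at 5 µM in the primary screen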;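 note: 0 = wells with 2.5 mM tranylcypromine and 1 = vehicle-only wells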
CYP2C9 act: increases human cytochrome P450 2C9 activity; activation factor at 5 µM; AID 1024; recombinant CYP2C9, luciferin-H conversion, luminescence; active compounds read high; factor 1 = untreated enzyme, 0 = blocked; P11712; 1.4% of 96,000 active;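 active = activation factor of 2 or more for CYP2C9 at a 5 µM dose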;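 note: 0 = sulfaphenazole-blocked wells and 1 = vehicle-only wells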
Target sequence (P11712 whole entry, looked up): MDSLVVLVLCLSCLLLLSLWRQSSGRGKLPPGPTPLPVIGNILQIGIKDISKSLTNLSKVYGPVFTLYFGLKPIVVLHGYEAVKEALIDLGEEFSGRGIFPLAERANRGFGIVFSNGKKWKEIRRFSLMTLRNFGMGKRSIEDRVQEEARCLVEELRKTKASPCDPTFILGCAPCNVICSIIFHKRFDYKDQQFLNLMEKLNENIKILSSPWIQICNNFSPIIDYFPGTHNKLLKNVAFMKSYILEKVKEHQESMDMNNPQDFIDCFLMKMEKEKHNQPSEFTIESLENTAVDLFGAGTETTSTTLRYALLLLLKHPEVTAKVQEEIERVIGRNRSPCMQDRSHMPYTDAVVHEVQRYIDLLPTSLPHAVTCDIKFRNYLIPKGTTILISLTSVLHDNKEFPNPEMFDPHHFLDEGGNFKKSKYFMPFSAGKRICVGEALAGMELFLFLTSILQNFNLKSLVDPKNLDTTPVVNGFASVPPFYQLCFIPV
CYP2C9 inh: blocks human cytochrome P450 2C9 | AID 777 | 20% of 96,000 active | CYP2C9 Supersomes, luciferin-H conversion, luminescence | inhibition, % at 5 µM;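 active = blocking of liver enzyme CYP2C9 beyond about 50% at 5 µM, limit read from the data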
E coli WT exp: growth inhibitors of E. coli BW25113 wild type; growth inhibition, % at 100 µM; AID 710; 0.15% of 98,000 active; OD600 absorbance;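 active = growth inhibition above about 50% at one test dose, limit read from the data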;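 note: growth measured after 20 h incubation at 37 °C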
CYP2C19 inhib: human CYP2C19 inhibition. P33261. CYP2C19 Supersomes, luciferin-H EGE luminescence, 30 min. inhibition, % at 5 µM. 21% of 96,000 active. AID 778;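 active = CYP2C19 inhibition above a set limit at 5 µM in the primary screen, cut at about 50% in these data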;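 note: plate controls were negative control wells for no effect and 2.5 mM tranylcypromine positive control for full effect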
An asterisk follows results filed as active.

Results for COc1cc(CNCc2ccccn2)ccc1OCc1c(Cl)cccc1Cl ?
CYP2C19 activ: 0.3; CYP2C9 act: 0.8; CYP2C9 inh: 20; E coli WT exp: 21; CYP2C19 inhib: 69*

What do the screens show for `CC(C)CC(=O)NCc1ccc(F)cc1`?
CYP2C19 activ: 0.8; CYP2C9 act: 0.9; CYP2C9 inh: 13; E coli WT exp: 4; CYP2C19 inhib: 22

How did COc1ccc2[nH]c3nc(SC(C)C)nnc3c2c1 do in these assays?
tolC growth inh: -11; CYP2C19 activ: 0.9; CYP2C9 act: 0.8; CYP2C9 inh: 24; E coli WT exp: -8; CYP2C19 inhib: 8

What do the screens show for `CCC(=O)N1CCc2cc(S(=O)(=O)NCCCN(CC)Cc3ccccc3)ccc21`?
tolC growth inh: -5; CYP2C19 activ: 0.9; CYP2C9 act: 1; CYP2C9 inh: 4; E coli WT exp: -3; CYP2C19 inhib: 6

How did COc1ccc(CNC(=O)c2cccnc2Sc2ccc(Cl)cc2)cc1 do in these assays?
CYP2C19 activ: 1.1; CYP2C9 act: 1; CYP2C9 inh: 5; E coli WT exp: 7; CYP2C19 inhib: -6

Results for COC(=O)c1c(NC(=O)CN2CCN(Cc3ccc4c(c3)OCO4)CC2)sc(C)c1C ?
tolC growth inh: 10; CYP2C19 activ: 0.5; CYP2C9 act: 0.3; CYP2C9 inh: 71*; E coli WT exp: 1; CYP2C19 inhib: 50*

How did O=c1oc2ccccc2c2c1nc(C(F)(F)F)n2-c1ccccc1 do in these assays?
CYP2C19 activ: 0.9; CYP2C9 act: 0.7; CYP2C9 inh: 27; E coli WT exp: -10; CYP2C19 inhib: 10

What do the screens show for `CC1CCN(C(=O)C(Cc2ccccc2)n2cccc2)CC1` (stereo unspecified)?
tolC growth inh: 6; CYP2C19 activ: 0.1; CYP2C9 act: 0.8; CYP2C9 inh: 22; E coli WT exp: 2; CYP2C19 inhib: 93*

What do the screens show for `CCOC(=O)N1CCN(Cc2nc(N)nc(Nc3ccc(OCC)cc3)n2)CC1`?
CYP2C19 activ: 0.9; CYP2C9 act: 0.9; CYP2C9 inh: 11; E coli WT exp: 3; CYP2C19 inhib: 8

Results for N#CC1=C(SCc2ccccc2)NC(=O)CC1c1ccc(O)cc1 (stereo unspecified) ?
tolC growth inh: 16; CYP2C19 activ: 0.4; CYP2C9 act: 0.5; CYP2C9 inh: 53*; E coli WT exp: 4; CYP2C19 inhib: 65*

Results for Oc1ccc(Cl)cc1-c1cc(-c2cccc(Br)c2)n[nH]1 ?
CYP2C19 activ: 0.9; CYP2C9 act: 0.8; CYP2C9 inh: 20; E coli WT exp: -8; CYP2C19 inhib: 11

What do the screens show for `O=C1CC(Sc2ncccn2)C(=O)N1c1ccccc1C(F)(F)F` (stereo unspecified)?
tolC growth inh: -3; CYP2C19 activ: 0.4; CYP2C9 act: 0.9; CYP2C9 inh: 5; E coli WT exp: 4; CYP2C19 inhib: 59*

What do the screens show for `Cc1noc(N)c1C(=O)Nc1ccc(C(C)(C)C)cc1`?
CYP2C19 activ: 0.8; CYP2C9 act: 0.9; CYP2C9 inh: 10; E coli WT exp: -3; CYP2C19 inhib: 18

What do the screens show for `CCOC(=O)c1cc2sc(C)cc2n1CC(=O)Nc1cccc(C)c1C`?
tolC growth inh: 0; E coli WT exp: -13

What do the screens show for `COc1ccc2[nH]c3c(N4CC(C)OC(C)C4)ncnc3c2c1` (stereo unspecified)?
CYP2C19 activ: 0.5; CYP2C9 act: 0.3; CYP2C9 inh: 69*; E coli WT exp: 10; CYP2C19 inhib: 54*

What do the screens show for `O=C(COC(=O)C1=COCCO1)Nc1ccc(Oc2ccccc2)cc1`?
CYP2C19 activ: 0.2; CYP2C9 act: 0.1; CYP2C9 inh: 90*; E coli WT exp: 6; CYP2C19 inhib: 82*

How did Cn1cccc1Cc1nnc(SCC(=O)Nc2ccc3c(c2)OCO3)n1CCc1ccccc1 do in these assays?
tolC growth inh: 30; CYP2C19 activ: 0.4; CYP2C9 act: 0.4; CYP2C9 inh: 57*; E coli WT exp: -20; CYP2C19 inhib: 55*

Results for O=C(O)c1ccc(-n2nnnc2Oc2cccc3cccnc23)cc1 ?
CYP2C19 activ: 1.1; CYP2C9 act: 1; CYP2C9 inh: -2; E coli WT exp: -5; CYP2C19 inhib: -12

What do the screens show for `Cc1cccc(-c2nnc(SCc3ccc(C#N)cc3)n2Cc2ccco2)c1`?
CYP2C19 activ: 0.6; CYP2C9 act: 0.6; CYP2C9 inh: 35; E coli WT exp: -2; CYP2C19 inhib: 42

How did COc1cc(C2CC(=O)c3c([nH]c(C(=O)OCCOC(C)C)c3C)C2)cc(OC)c1OC (stereo unspecified) do in these assays?
tolC growth inh: 15; CYP2C19 activ: 0.7; CYP2C9 act: 0.2; CYP2C9 inh: 79*; E coli WT exp: 2; CYP2C19 inhib: 34

How did CCC(C)C(NC(=O)C1CCC(C)CC1)C(=O)NCc1ccccn1 (stereo unspecified) do in these assays?
CYP2C19 activ: 1; CYP2C9 act: 1; CYP2C9 inh: -1; E coli WT exp: 8; CYP2C19 inhib: -4

What do the screens show for `CCc1nc(SCC(=O)NCC2CCCO2)c2oc3ccccc3c2n1` (stereo unspecified)?
tolC growth inh: 13; CYP2C19 activ: 0.2; CYP2C9 act: 0.6; CYP2C9 inh: 43; E coli WT exp: 5; CYP2C19 inhib: 77*

What do the screens show for `Cn1c(=O)n(CC(=O)OCc2ccccc2)c(=O)c2c1nc1n2CCCN1C1CCCCC1`?
tolC growth inh: -7

What do the screens show for `CCOC(=O)c1nnn(-c2nonc2N)c1C`?
CYP2C19 activ: 0.8; CYP2C9 act: 1.1; CYP2C9 inh: -11; E coli WT exp: 7; CYP2C19 inhib: 15

What do the screens show for `Cc1csc(SCCn2c(N3CCN(c4ccccc4)CC3)nc3c2c(=O)[nH]c(=O)n3C)n1`?
tolC growth inh: 5; CYP2C19 activ: 0.5; CYP2C9 act: 0.5; CYP2C9 inh: 52*; E coli WT exp: -3; CYP2C19 inhib: 49

What do the screens show for `CC(=O)Nc1ccc(S(=O)(=O)N(C)c2ccccc2)cc1`?
tolC growth inh: 3; CYP2C19 activ: 0.7; CYP2C9 act: 0.8; CYP2C9 inh: 16; E coli WT exp: -2; CYP2C19 inhib: 31

How did O=C(NCc1ccc(F)cc1)C(Cc1ccccc1)NS(=O)(=O)c1cccs1 (stereo unspecified) do in these assays?
CYP2C19 activ: 0.1; CYP2C9 act: 0.5; CYP2C9 inh: 50*; E coli WT exp: 2; CYP2C19 inhib: 89*

What do the screens show for `CC(=O)NCCn1ccc2ccccc21`?
tolC growth inh: -16; CYP2C19 activ: 0.8; CYP2C9 act: 0.8; CYP2C9 inh: 23; E coli WT exp: 2; CYP2C19 inhib: 18

Results for Cc1ccc(C2c3c(oc4cc(C)c(C)cc4c3=O)C(=O)N2CCCN2CCOCC2)cc1 (stereo unspecified) ?
tolC growth inh: 13; CYP2C19 activ: 1; CYP2C9 act: 0.8; CYP2C9 inh: 16; CYP2C19 inhib: 0

How did CN(C)Cc1nc2ccccc2c(=O)n1Cc1nc(C(C)(C)C)cs1 do in these assays?
tolC growth inh: 1; CYP2C19 activ: 0.2; CYP2C9 act: 0.1; CYP2C9 inh: 93*; E coli WT exp: 1; CYP2C19 inhib: 82*
